pIC50: −log10 of the molar value. One block for each compound: values may come before it. Calls of active or inactive are those of the source. The rule behind the calls is not given here.
Key:
[1] = test system: HL-60; experiment: Cytotoxicity against human HL60 cells after 72 hrs by trypan blue assay; format: functional, cell-based; conditions: HL-60, 72 h
Procedure, shortened: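 HL-60 cells kept in RPMI 1640 with 15% heat-inactivated FCS plus antibiotics, 37 °C, 5% CO2. 4×10^4 cells/well seeded, 24 h, then a range of concentrations added to complete medium for 72 h. Cell number counted by trypan blue; IC50 is the concentration giving 50% fewer cells than control cultures.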

[2] = test system: HeLa; experiment: Cytotoxicity against human HeLa cells after 72 hrs by trypan blue assay; format: functional, cell-based
Procedure, shortened: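 HeLa cells kept in Ham's F-12 with 10% heat-inactivated FCS plus antibiotics, 37 °C, 5% CO2. 4×10^4 cells/well seeded, 24 h, medium renewed, then a range of concentrations added for 72 h. Viability by trypan blue; IC50 is the concentration giving 50% fewer cells than control.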

[3] = test system: Salmonidae; experiment: Binding affinity to Salmon testes DNA assessed as drug-DNA complex formation by linear flow dichroism method
Procedure, shortened: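 Salmon testes DNA at 1.6×10^-3 M in ETN buffer (10 mM Tris, 10 mM NaCl, 1 mM EDTA, pH 7). DNA concentration set from extinction coefficient 6600 M(p)-1 cm-1 at 260 nm. Linear dichroism spectra recorded at 25 °C at [drug]/[DNA] = 0.00 and 0.08.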

[4] = organism: Rattus norvegicus; experiment: Effect on mitochondrial swelling in rat liver mitochondria assessed as complete collapse of electrical membrane potential at 50 uM; format: functional
[5] = organism: Rattus norvegicus; experiment: Decrease in mitochondrial sulfydryl groups in rat liver mitochondria at 50 uM; format: functional; set-up: scale not given: the % may be the effect or the level left
Procedure, shortened: (§1)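 Rat liver mitochondria (1 mg protein/mL) at 20 °C in 250 mM sucrose, 10 mM Hepes pH 7.4, 5 mM succinate, 1.25 μM rotenone with 30 μM Ca2+ unless omitted. Agent 50 μM; DTE 2 mM where present. Protein thiol oxidation measured; mean ± SD of four independent experiments.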

[6] = organism: Rattus norvegicus; experiment: Decrease in mitochondrial sulfydryl groups in rat liver mitochondria at 50 uM in presence of DTE; format: functional; procedure, shortened: as §1
[7] = organism: Rattus norvegicus; experiment: Increase in hydrogen peroxide production in rat liver mitochondria assessed per mg of protein at 50 uM; format: functional
Procedure, shortened: (§2)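 Rat liver mitochondria, 1 mg protein/mL, 20 °C, standard succinate/rotenone medium pH 7.4 with 30 μM Ca2+ unless omitted. Agent 50 μM. H2O2 measured fluorometrically by the scopoletin method, expressed per mg protein; mean ± SD of four independent experiments.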

[8] = organism: Rattus norvegicus; experiment: Increase in hydrogen peroxide production in rat liver mitochondria assessed per mg of protein at 50 uM in presence of CA2+; format: functional; procedure, shortened: as §2
[9] = organism: Rattus norvegicus; experiment: Induction of cytochrome c release in rat liver mitochondria at 50 uM by Western blotting in presence of Ca2+; format: functional
Procedure, shortened: (§3)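 Rat liver mitochondria (1 mg protein/mL) incubated 15 min at 20 °C in standard medium with 30 μM Ca2+ unless omitted. Agent 50 μM, CsA 1 μM. Supernatant after 13,000 g, 10 min, 4 °C, concentrated and run on SDS-PAGE (15% for cyt c, 10% for AIF). Western blot with anti-cyt c and anti-AIF antibodies.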

[10] = organism: Rattus norvegicus; experiment: Induction of apoptosis inducing factor release in rat liver mitochondria at 50 uM by Western blotting in presence of Ca2+; format: functional; procedure, shortened: as §3
[11] = organism: Rattus norvegicus; experiment: Induction of cytochrome c release in rat liver mitochondria at 50 uM by Western blotting in presence of cyclosporin A; format: functional; procedure, shortened: as §3
[12] = organism: Rattus norvegicus; experiment: Induction of apoptosis inducing factor release in rat liver mitochondria at 50 uM by Western blotting in presence of cyclosporin A; format: functional; procedure, shortened: as §3
[13] = test system: HeLa; experiment: Induction of apoptosis in human HeLa cells assessed as early stage apoptotic cell count at 50 uM using Annexin-V-FITC PI stain by flow cytometry; format: functional
Procedure, shortened: (§4)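 Near-confluent HeLa cells exposed to 50 μM agent for 0, 24 or 48 h at 37 °C. About 5×10^5 cells in binding buffer (10 mM Hepes pH 7.5, 140 mM NaCl, 2.5 mM CaCl2) stained with 1 μg/ml Annexin V-FITC and 1 μg/ml PI, 10 min at room temperature in the dark. Flow cytometry; mean of three independent experiments.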

[14] = test system: HeLa; experiment: Induction of apoptosis in human HeLa cells assessed as late stage apoptotic cell count at 50 uM using Annexin-V-FITC PI stain by flow cytometry; format: functional; procedure, shortened: as §4
[15] = test system: HeLa; experiment: Induction of apoptosis in human HeLa cells assessed as non apoptotic cell count at 50 uM using Annexin-V-FITC PI stain by flow cytometry; format: functional; procedure, shortened: as §4
[16] = test system: HeLa; experiment: Induction of apoptosis in human HeLa cells assessed as dead cell count at 50 uM using Annexin-V-FITC PI stain by flow cytometry; format: functional
[17] = test system: HeLa; experiment: Induction of apoptosis in human HeLa cells assessed as early stage apoptotic cell count at 50 uM treated for 24 hrs before Annexin-V-FITC PI staining by flow cytometry; format: functional; procedure, shortened: as §4
[18] = test system: HeLa; experiment: Induction of apoptosis in human HeLa cells assessed as late stage apoptotic cell count at 50 uM treated for 24 hrs before Annexin-V-FITC PI staining by flow cytometry; format: functional; procedure, shortened: as §4
[19] = test system: HeLa; experiment: Induction of apoptosis in human HeLa cells assessed as non apoptotic cell count at 50 uM treated for 24 hrs before Annexin-V-FITC PI staining by flow cytometry; format: functional; procedure, shortened: as §4
[20] = test system: HeLa; experiment: Induction of apoptosis in human HeLa cells assessed as dead cell count at 50 uM treated for 24 hrs before Annexin-V-FITC PI staining by flow cytometry; format: functional
[21] = test system: HeLa; experiment: Induction of apoptosis in human HeLa cells assessed as early stage apoptotic cell count at 50 uM treated for 48 hrs before Annexin-V-FITC PI staining by flow cytometry; format: functional; procedure, shortened: as §4
[22] = test system: HeLa; experiment: Induction of apoptosis in human HeLa cells assessed as late stage apoptotic cell count at 50 uM treated for 48 hrs before Annexin-V-FITC PI staining by flow cytometry; format: functional; procedure, shortened: as §4
[23] = test system: HeLa; experiment: Induction of apoptosis in human HeLa cells assessed as non apoptotic cell count at 50 uM treated for 48 hrs before Annexin-V-FITC PI staining by flow cytometry; format: functional; procedure, shortened: as §4
[24] = test system: HeLa; experiment: Induction of apoptosis in human HeLa cells assessed as dead cell count at 50 uM treated for 48 hrs before Annexin-V-FITC PI staining by flow cytometry; format: functional
[25] = test system: HeLa; experiment: Cytotoxicity against human HeLa cells assessed as viable cells at 6 uM after 72 hrs by trypan blue assay in presence of cyclosporin A; format: functional; conditions: read-out: Activity
Procedure, shortened: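 HeLa cells seeded, after 24 h pretreated 30 min with 2 μM CsA. Medium renewed, 6 μM agent added, 72 h. Viable cells counted by trypan blue and expressed as percent of control culture cell number.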

[26] = organism: Rattus norvegicus; experiment: Decrease in mitochondrial sulfydryl groups in rat liver mitochondria at 50 uM in presence of Ca2+; format: functional; procedure, shortened: as §1
[27] = organism: Rattus norvegicus; experiment: Effect on mitochondrial swelling in rat liver mitochondria assessed as complete collapse of electrical membrane potential at 50 uM in presence of bongkrekic acid; format: functional
[28] = test system: HeLa; experiment: Induction of DNA fragmentation in human HeLa cells at 100 uM after 24 hrs in presence of cyclosporin A; format: functional, cell-based
Procedure, shortened: (§5)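 HeLa cells (5×10^5) grown 24 h at 37 °C, optionally pretreated 30 min at 37 °C with 5 μM CsA. Medium renewed, agent added at 100 μM for 24 h. Extracted DNA in TE buffer run on 0.8% agarose gel in TBE, pH 8.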

[29] = test system: HeLa; experiment: Induction of DNA fragmentation in human HeLa cells at 100 uM after 24 hrs; format: functional, cell-based; procedure, shortened: as §5
[30] = test system: HeLa; experiment: Induction of mitochondrial membrane depolarization in human HeLa cells at 50 uM after 24 hrs by FL2 staining; format: functional
Procedure, shortened: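 Near-confluent HeLa cells given 50 μM agent in DMSO for 24 h at 37 °C; JC-1 added at […] final for the last 10 min. Positive control 20 μM H2O2 for 24 h. After cold PBS wash, flow cytometry with 488 nm excitation; monomers at 530 nm, aggregates (FL2) at 585/650 nm. At least 10,000 events; one of four experiments.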

[31] = organism: Rattus norvegicus; experiment: Effect on mitochondrial swelling in rat liver mitochondria assessed as complete collapse of electrical membrane potential at 50 uM in presence of Ca2+; format: functional
[32] = organism: Rattus norvegicus; experiment: Effect on mitochondrial swelling in rat liver mitochondria assessed as complete collapse of electrical membrane potential at 50 uM in presence of cyclosporin A; format: functional
[33] = organism: Rattus norvegicus; experiment: Effect on mitochondrial swelling in rat liver mitochondria assessed as complete collapse of electrical membrane potential at 50 uM in presence of ADP; format: functional
[34] = organism: Rattus norvegicus; experiment: Effect on mitochondrial swelling in rat liver mitochondria assessed as complete collapse of electrical membrane potential at 50 uM in presence of N-ethylmaleimide; format: functional

Compound: COc1ccc2c(c1)SCc1cn[nH]c1-2
- pIC50 [1]: < 4.70
- pIC50 [2]: < 4.70

Compound: Clc1ccc2c(c1)SCc1cn[nH]c1-2
- pIC50 [1]: < 4.70
- pIC50 [2]: < 4.70

- Activity [3]: inactive
Compound: COc1ccc2c(c1)SCc1cnn(-c3ccccc3)c1-2
- pIC50 [1]: 4.90
- pIC50 [2]: 4.76

Compound: COc1ccc2c(c1)SCc1cn(-c3ccccc3)nc1-2
- pIC50 [1]: < 4.70
- pIC50 [2]: < 4.70

Compound: Clc1ccc2c(c1)SCc1cnn(-c3ccccc3)c1-2
- pIC50 [1]: < 4.70
- pIC50 [2]: < 4.70

Compound: COc1ccc2c(c1)SCc1cnc(-c3ccccc3)nc1-2
- pIC50 [1]: 5.15

Compound: COc1ccc(-n2ncc3c2-c2ccc(Cl)cc2SC3)cc1
- pIC50 [1]: < 4.70
- pIC50 [2]: < 4.70

Compound: Clc1ccc(-n2ncc3c2-c2ccc(Cl)cc2SC3)cc1
- pIC50 [1]: < 4.70
- pIC50 [2]: < 4.70

Compound: COc1ccc(-n2cc3c(n2)-c2ccc(OC)cc2SC3)cc1
- pIC50 [1]: < 4.70
- pIC50 [2]: < 4.70

Compound: COc1ccc2c(c1)SCc1cn(-c3ccc(Cl)cc3)nc1-2
- pIC50 [1]: < 4.70
- pIC50 [2]: < 4.70

- Activity [3]: inactive
Compound: COc1ccc(-n2ncc3c2-c2ccc(OC)cc2SC3)cc1
- pIC50 [1]: 5.18
- pIC50 [2]: 4.75

Compound: COc1ccc2c(c1)SCc1cnn(-c3ccc(Cl)cc3)c1-2
- Activity [4]: inactive
- Activity [5]: 20%
- Activity [6]: Active
- Activity [7]: 0.25 nmol
- Activity [8]: 0.55 nmol
- Activity [9]: Active
- Activity [10]: Active
- Activity [11]: inactive
- Activity [12]: inactive
- Activity [13]: 4.8%
- Activity [14]: 1.2%
- Activity [15]: 93.4%
- Activity [16]: 0.6%
- Activity [17]: 19.7%
- Activity [18]: 28.2%
- Activity [19]: 46.7%
- Activity [20]: 5.4%
- Activity [21]: 8.5%
- Activity [22]: 39%
- Activity [23]: 40.9%
- Activity [24]: 11.6%
- viability at 6 µM [25]: 64%
- Activity [26]: 2
- Activity [27]: inactive
- Activity [28]: inactive
- Activity [29]: Active
- Activity [30]: 39.4%
- pIC50 [1]: 5.42
- pIC50 [2]: 5.17
- Activity [3]: inactive
- Activity [31]: Active
- Activity [32]: inactive
- Activity [33]: inactive
- Activity [34]: inactive
